Assay outcomes from PubChem BioAssay.
NR1D1 modulator – Rev-erb alpha (human) modulation. Rev-erbα–FITC-DNA binding, fluorescence polarization, 90 min. activity, % at 10 µM. actives 0.79% (n = 370,000);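 active = activity above about 14%, limit read from the data; passing the limit was not always enough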
Target sequence (P20393 whole entry, looked up): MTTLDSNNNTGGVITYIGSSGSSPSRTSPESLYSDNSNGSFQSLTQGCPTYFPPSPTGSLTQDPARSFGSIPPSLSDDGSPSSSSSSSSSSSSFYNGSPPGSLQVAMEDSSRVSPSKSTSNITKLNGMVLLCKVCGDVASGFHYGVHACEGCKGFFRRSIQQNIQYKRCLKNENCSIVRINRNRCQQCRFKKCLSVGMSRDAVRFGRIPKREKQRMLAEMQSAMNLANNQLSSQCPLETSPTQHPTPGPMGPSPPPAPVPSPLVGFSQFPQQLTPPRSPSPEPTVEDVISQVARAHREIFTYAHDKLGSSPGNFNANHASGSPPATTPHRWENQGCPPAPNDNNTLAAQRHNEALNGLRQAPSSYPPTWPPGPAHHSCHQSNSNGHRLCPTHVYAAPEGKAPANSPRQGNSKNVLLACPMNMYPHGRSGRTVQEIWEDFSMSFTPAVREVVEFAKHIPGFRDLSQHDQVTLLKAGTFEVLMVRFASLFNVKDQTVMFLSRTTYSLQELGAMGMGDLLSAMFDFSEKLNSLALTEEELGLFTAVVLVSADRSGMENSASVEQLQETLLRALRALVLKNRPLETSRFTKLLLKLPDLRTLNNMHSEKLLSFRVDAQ
NR2E3 ag-1 – agonists of human nuclear receptor NR2E3; Q9Y5X4; GST-NR2E3/biotin-RetCOR TR-FRET, 1536-well; inhibition of corepressor binding, % at 4.78 µM; actives 0.12% (n = 320,000);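 active = percent inhibition above the cutoff of mean plus 3 SD of all tested compounds, set per screening campaign, cut at about 20% in these data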
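Material: NR2E3–RetCOR corepressor complex / Amount: 1.35 nM GST-NR2E3 / Medium: Tris pH 7.5 / Compound: single nominal compound dose of 4.8 µM / Incubation: 5 h at 4 °C / Technique: TR-FRET, Eu(K)-anti-GST donor, streptavidin-D2 acceptor, ex 340, em 617/671 nm / Read-out basis: percent loss of FRET ratio relative to control wells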
PG9 binder – PG9 antibody binding by small molecule | TR-FRET gp120-PG9 antibody binding | inhibition, % at 6.7 µM | actives 0.43% (n = 360,000) | AID 624416; in the data active = inhibition above about 8.5%
NR2E3 ag-2 – human photoreceptor-specific nuclear receptor agonism. CHO-S Gal4-NCOR/VP16-NR2E3 two-hybrid, luciferase. actives 0.35% (n = 360,000). inhibition of corepressor binding, % at 3.98 µM. AID 602229. Q9Y5X4;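 active = inhibition above the mean of all tested compounds plus 3 SD, cut at about 70% in these data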;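 also: higher means lower luciferase signal from less NR2E3 corepressor binding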
PG9 bind confirm – confirmation of small molecules binding HIV-1 gp120 antibody PG9. shares compounds with PG9 binder. TR-FRET PG9 antibody binding, biochemical. inhibition, % at 6.7 µM. actives 90% (n = 1,500). AID 651571; in the data active = inhibition above about 9%
PGV04 Ab binding – counter-screen for PG9 binders: binding control antibody PGV04; shares compounds with PG9 binder; TR-FRET PGV04 antibody-gp120 binding, biochemical; inhibition, % at 6.7 µM; actives 95% (n = 1,500); AID 651604; in the data active = inhibition above about 9.5%
PG9 bind DR – small molecules binding HIV-1 gp120 antibody PG9; TR-FRET PG9 antibody-gp120 binding inhibition; IC50, µM; shares compounds with PG9 binder; 95 tested, under 10 active; in the data active = IC50 below about 10 µM
PGV04 DR counter – binds control antibody PGV04 in PG9 counter-screen; shares compounds with PG9 binder; TR-FRET binding to control antibody PGV04; IC50, µM; actives 20% (n = 95); AID 651937
PG126 binding DR – PG126 binding, dose response counter-screen | AID 651939 | actives 20% (n = 95) | IC50, µM | shares compounds with PG9 binder | TR-FRET binding to antibody PG126, counterscreen
A number is an active result. Sampled rows, rich in hits. Any-hit rate of the full collection: about 1.4%. Rule as the data show it, unless noted: active = IC50 below about 9 µM; inactive = the rest.

How did O=C(Nc1cccc(F)c1)OCCCN1CCC2(CCC(c3ccccc3)CC2)C1 (stereo not drawn) do in these assays?
NR1D1 modulator: inactive

What do the screens show for `CN(C)c1ccc(-c2nnc(-c3ccc(S(=O)(=O)C(F)F)cc3)o2)cc1`?
NR1D1 modulator: inactive; NR2E3 ag-1: inactive; PG9 binder: 11; NR2E3 ag-2: inactive; PG9 bind confirm: 17; PGV04 Ab binding: 20

How did C=CCNC1CCC12CCC(c1ccccc1)CC2 (stereo not drawn) do in these assays?
NR1D1 modulator: inactive

Results for CC1(C)O[C@@H]2CC3C4CCC5=CC(=O)C=C[C@]5(C)C4[C@@H](O)C[C@]3(C)[C@]2(C(=O)CO)O1 (stereo partly drawn) ?
NR1D1 modulator: inactive

How did COc1cccc2cc(C(=O)C3=C(O)C(=O)N(CCN(C)C)C3c3ccc(Cl)cc3)oc12 (stereo not drawn) do in these assays?
NR1D1 modulator: inactive; NR2E3 ag-1: inactive; PG9 binder: 14.4; NR2E3 ag-2: inactive; PG9 bind confirm: 22.4; PGV04 Ab binding: 28.4

Results for CCCCNC(=O)C[C@H]1C[C@@]2(C(=O)OC)C(=C[C@H](C(C)(C)C)O[C@@H]2C)N(Cc2ccco2)C1=O ?
NR1D1 modulator: inactive

How did CC(=O)N1c2ccc(S(=O)(=O)N3CCC(C(=O)N4CCC(C)CC4)CC3)cc2CC1C (stereo not drawn) do in these assays?
NR1D1 modulator: inactive; NR2E3 ag-1: inactive; PG9 binder: inactive; NR2E3 ag-2: inactive

Results for C[C@@H]1OCN(C)[C@H]2C[C@H]3c4[nH]c5cccc(-c6ccccc6)c5c4CCN3C[C@@H]12 ?
NR1D1 modulator: inactive

How did C[C@@H]1O[C@@H](OC[C@H]2OC(Oc3c(-c4ccc(O)c(O)c4)oc4cc(O)cc(O)c4c3=O)[C@H](O)[C@@H](O)[C@@H]2O)[C@H](O)[C@H](O)[C@H]1O (stereo partly drawn) do in these assays?
NR1D1 modulator: inactive

What do the screens show for `CN(C(=O)c1ccc(NC(=O)Cc2ccc(NC(=O)C3CCN(C(=O)C4CCCC4)CC3)cc2)cc1)C1CCCC1`?
NR1D1 modulator: inactive; PG9 binder: inactive; NR2E3 ag-2: inactive

How did O=C1N/C(=N\c2ccccn2)SC1Cc1ccc(Cl)cc1 (stereo not drawn) do in these assays?
NR1D1 modulator: inactive; NR2E3 ag-1: inactive; PG9 binder: 9.3; NR2E3 ag-2: inactive; PG9 bind confirm: 17; PGV04 Ab binding: 29

Results for COc1ccc(Cl)cc1-c1n[nH]c(=S)o1 ?
NR1D1 modulator: inactive; NR2E3 ag-1: inactive; PG9 binder: 37; NR2E3 ag-2: inactive; PG9 bind confirm: 36; PGV04 Ab binding: 48

What do the screens show for `CC(=O)OCC(=O)[C@@]1(O)[C@@H](C)CC2C3CCC4=CC(=O)C=C[C@]4(C)[C@@]3(F)[C@@H](O)C[C@@]21C` (stereo partly drawn)?
NR1D1 modulator: inactive

Results for Cc1ccnc(N2CCC(C(=O)Nc3ccc4c(c3)CCC4)CC2)n1 ?
NR1D1 modulator: inactive; NR2E3 ag-1: inactive; PG9 binder: 37; NR2E3 ag-2: inactive; PG9 bind confirm: 44; PGV04 Ab binding: 61

How did CCOC(=O)C(C(C)=O)c1c(Br)c(O)c(O)c2c(C(=O)c3ccc(C)cc3)coc12 (stereo not drawn) do in these assays?
NR1D1 modulator: inactive; NR2E3 ag-1: inactive; PG9 binder: 9.4; NR2E3 ag-2: inactive; PG9 bind confirm: 18; PGV04 Ab binding: 19

What do the screens show for `CCCCCCc1c[nH]c2ccc(O)c(-c3ccccc3)c12`?
NR1D1 modulator: inactive

How did O=C(NCCO)C1(C(=O)C2CC2)CC(c2ccccn2)=NO1 (stereo not drawn) do in these assays?
NR1D1 modulator: inactive

What do the screens show for `Nc1nc2sc3c(c2cc1C(=O)NCC(=O)O)CCCC3`?
NR1D1 modulator: inactive; NR2E3 ag-1: inactive; PG9 binder: inactive; NR2E3 ag-2: inactive

How did CN1C2CCC1/C(=C\c1ccc(F)cc1)C(=O)/C2=C/c1ccc(F)cc1 do in these assays?
NR1D1 modulator: inactive; NR2E3 ag-1: inactive; PG9 binder: inactive; NR2E3 ag-2: inactive

How did CC(C)n1nnnc1C1c2ccccc2C(=O)N1CCCn1ccnc1 (stereo not drawn) do in these assays?
NR1D1 modulator: inactive; PG9 binder: inactive; NR2E3 ag-2: inactive

What do the screens show for `CCc1c(C)nc2c(Br)cccc2c1SCCC#N`?
NR1D1 modulator: inactive; NR2E3 ag-1: inactive; PG9 binder: 9.6; NR2E3 ag-2: inactive; PG9 bind confirm: 13; PGV04 Ab binding: 19

What do the screens show for `COc1ccc2nc(C)cc(SCC(=O)Nc3c(C)cccc3C)c2c1`?
NR1D1 modulator: inactive; NR2E3 ag-1: inactive; PG9 binder: 10; NR2E3 ag-2: inactive; PG9 bind confirm: 27; PGV04 Ab binding: 33

What do the screens show for `CCOc1ccc(NC(=O)CCC(=O)c2ccc(Br)cc2)cc1`?
NR1D1 modulator: inactive; NR2E3 ag-1: inactive; PG9 binder: 16; NR2E3 ag-2: inactive; PG9 bind confirm: 18; PGV04 Ab binding: 22

How did C[C@@H]1COc2cc(N3CCCC3)ccc2S(=O)(=O)N1C do in these assays?
NR1D1 modulator: inactive

What do the screens show for `CC1(C(=O)Nc2cccc(C#N)c2)CCN1C(=O)CCc1ccccc1` (stereo not drawn)?
NR1D1 modulator: inactive; PG9 binder: inactive; NR2E3 ag-2: inactive

What do the screens show for `CCc1ccc(OCC(=O)OCC(=O)c2ccc3c(c2)NC(=O)CO3)cc1`?
NR1D1 modulator: inactive; NR2E3 ag-1: inactive; PG9 binder: 15; NR2E3 ag-2: inactive; PG9 bind confirm: 24; PGV04 Ab binding: 33

How did Cc1ccc(NC(=O)c2sc3ncnc(N4CCN(c5ccccn5)CC4)c3c2C)c(C)c1 do in these assays?
NR1D1 modulator: inactive; NR2E3 ag-1: inactive; PG9 binder: inactive; NR2E3 ag-2: inactive

How did Cc1cccc(C(=O)OCC(=O)Nc2c(C)nn(-c3ccccc3)c2C)c1O do in these assays?
NR1D1 modulator: inactive; NR2E3 ag-1: inactive; PG9 binder: inactive; NR2E3 ag-2: inactive

What do the screens show for `CCc1c(C)nc2ccc(Br)cc2c1SCCC#N`?
NR1D1 modulator: inactive; NR2E3 ag-1: inactive; PG9 binder: 11; NR2E3 ag-2: inactive; PG9 bind confirm: 13; PGV04 Ab binding: 20

What do the screens show for `CCCCCCC(=O)OCC(=O)c1ccc2c(c1)NC(=O)CO2`?
NR1D1 modulator: inactive; NR2E3 ag-1: inactive; PG9 binder: inactive; NR2E3 ag-2: inactive

Results for O=C(COC(=O)c1cn(-c2ccccc2)nc1-c1ccccc1)Nc1ncc(Cl)cc1Cl ?
NR1D1 modulator: inactive; NR2E3 ag-1: inactive; PG9 binder: 14.7; NR2E3 ag-2: inactive; PG9 bind confirm: 21.7; PGV04 Ab binding: 32.9
